Experimental data: ChEMBL document CHEMBL1142080, “In vitro activities of amphotericin B, caspofungin, itraconazole, posaconazole, and voriconazole against 45 clinical isolates of zygomycetes: comparison of CLSI M38-A, Sensititre YeastOne, and the Etest” (2007)
Values after ≈ are worked out from the molar mass of the structure shown.

Legend:
Assay type in all cases: functional
Absidia [1] = experiment: Antifungal activity against Absidia spp after 24 hrs
Procedure, shortened: (§1)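 Broth microdilution per CLSI M38-A, with plates incubated at 35°C and read at 24 and 48 h. Final well concentrations were 0.03 to 16 µg/ml for four agents and 0.250 to 256 µg/ml for the echinocandin. The MIC was the lowest concentration giving complete growth inhibition (MIC-0). For the echinocandin, the MEC was also read as the lowest concentration showing abnormal growth. QC strains were A. flavus ATCC 204304 and A. fumigatus ATCC 204305.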

Absidia [2] = experiment: Antifungal activity against Absidia spp after 48 hrs; procedure, shortened: as §1
Cunninghamella [3] = experiment: Antifungal activity against Cunninghamella spp after 24 hrs; procedure, shortened: as §1
Cunninghamella [4] = experiment: Antifungal activity against Cunninghamella spp after 48 hrs; procedure, shortened: as §1
Mucor [5] = experiment: Antifungal activity against Mucor spp after 24 hrs; procedure, shortened: as §1
Mucor [6] = experiment: Antifungal activity against Mucor spp after 48 hrs; procedure, shortened: as §1
Rhizomucor [7] = experiment: Antifungal activity against Rhizomucor spp after 24 hrs; procedure, shortened: as §1
Rhizomucor [8] = experiment: Antifungal activity against Rhizomucor spp after 48 hrs; procedure, shortened: as §1
Rhizopus [9] = experiment: Antifungal activity against Rhizopus spp after 24 hrs; procedure, shortened: as §1
Rhizopus [10] = experiment: Antifungal activity against Rhizopus spp after 48 hrs; procedure, shortened: as §1
Syncephalastrum [11] = experiment: Antifungal activity against Syncephalastrum spp after 24 hrs; procedure, shortened: as §1
Syncephalastrum [12] = experiment: Antifungal activity against Syncephalastrum spp after 48 hrs; procedure, shortened: as §1

Row | MIC50 (Absidia [1]) | MIC90 (Absidia [1]) | MIC50 (Absidia [2]) | MIC90 (Absidia [2]) | MIC50 (Cunninghamella [3]) | MIC90 (Cunninghamella [3]) | MIC50 (Cunninghamella [4]) | MIC90 (Cunninghamella [4]) | MIC50 (Mucor [5]) | MIC90 (Mucor [5]) | MIC50 (Mucor [6]) | MIC90 (Mucor [6]) | MIC50 (Rhizomucor [7]) | MIC90 (Rhizomucor [7]) | MIC50 (Rhizomucor [8]) | MIC90 (Rhizomucor [8]) | MIC50 (Rhizopus [9]) | MIC90 (Rhizopus [9]) | MIC50 (Rhizopus [10]) | MIC90 (Rhizopus [10]) | Compound | further results
1 | 1 mg/L (≈ 1.08 µM) | 4 mg/L (≈ 4.33 µM) | 0.5 mg/L (≈ 0.541 µM) | 4 mg/L (≈ 4.33 µM) | 2 mg/L (≈ 2.16 µM) | 4 mg/L (≈ 4.33 µM) | 2 mg/L (≈ 2.16 µM) | > 16 mg/L | 1 mg/L (≈ 1.08 µM) | 1 mg/L (≈ 1.08 µM) | 1 mg/L (≈ 1.08 µM) | 2 mg/L (≈ 2.16 µM) | 1 mg/L (≈ 1.08 µM) | 1 mg/L (≈ 1.08 µM) | 1 mg/L (≈ 1.08 µM) | 1 mg/L (≈ 1.08 µM) | 1 mg/L (≈ 1.08 µM) | 2 mg/L (≈ 2.16 µM) | 1 mg/L (≈ 1.08 µM) | 2 mg/L (≈ 2.16 µM) | C[C@@H]1[C@H](O)[C@@H](C)/C=C/C=C/C=C/C=C/C=C/C=C/C=C/[C@H](O[C@@H]2O[C@H](C)[C@@H](O)[C@H](N)[C@@H]2O)C[C@@H]2O[C@](O)(C[C@@H](O)C[C@@H](O)[C@H](O)CC[C@@H](O)C[C@@H](O)CC(=O)O[C@H]1C)C[C@H](O)[C@H]2C(=O)O [AMPHOTERICIN B] | MIC50 (Syncephalastrum [11]): 0.125 mg/L (≈ 0.135 µM); MIC90 (Syncephalastrum [11]): 1 mg/L (≈ 1.08 µM); MIC50 (Syncephalastrum [12]): 0.125 mg/L (≈ 0.135 µM); MIC90 (Syncephalastrum [12]): 2 mg/L (≈ 2.16 µM)
2 | 256 mg/L (≈ 234 µM) | > 256 mg/L | > 256 mg/L | > 256 mg/L | 256 mg/L (≈ 234 µM) | > 256 mg/L | 256 mg/L (≈ 234 µM) | > 256 mg/L | 256 mg/L (≈ 234 µM) | > 256 mg/L | > 256 mg/L | > 256 mg/L | 256 mg/L (≈ 234 µM) | 256 mg/L (≈ 234 µM) | > 256 mg/L | > 256 mg/L | > 256 mg/L | > 256 mg/L | > 256 mg/L | > 256 mg/L | CC[C@H](C)C[C@H](C)CCCCCCCCC(=O)N[C@H]1C[C@@H](O)[C@@H](NCCN)NC(=O)[C@@H]2[C@@H](O)CCN2C(=O)[C@H]([C@H](O)CCN)NC(=O)[C@H]([C@H](O)[C@@H](O)c2ccc(O)cc2)NC(=O)[C@@H]2C[C@@H](O)CN2C(=O)[C@H]([C@@H](C)O)NC1=O [CASPOFUNGIN] | minimal effective concentration (Absidia [1]; read-out: MEC): 64 µg/mL; minimal effective concentration (Absidia [2]; read-out: MEC): 256 µg/mL; minimal effective concentration (Cunninghamella [3]; read-out: MEC): 128 µg/mL; minimal effective concentration (Cunninghamella [4]; read-out: MEC): 128 µg/mL; minimal effective concentration (Mucor [5]; read-out: MEC): 128 µg/mL; minimal effective concentration (Rhizomucor [7]; read-out: MEC): 32 µg/mL; minimal effective concentration (Rhizomucor [8]; read-out: MEC): 64 µg/mL; minimal effective concentration (Rhizopus [9]; read-out: MEC): 128 µg/mL; minimal effective concentration (Rhizopus [10]; read-out: MEC): 256 µg/mL; MIC50 (Syncephalastrum [11]): 256 mg/L (≈ 234 µM); MIC90 (Syncephalastrum [11]): > 256 mg/L; minimal effective concentration (Syncephalastrum [11]; read-out: MEC): 8 µg/mL; MIC50 (Syncephalastrum [12]): 256 mg/L (≈ 234 µM); MIC90 (Syncephalastrum [12]): > 256 mg/L; minimal effective concentration (Syncephalastrum [12]; read-out: MEC): > 256 µg/mL
3 | 1 mg/L (≈ 1.42 µM) | > 16 mg/L | 1 mg/L (≈ 1.42 µM) | > 16 mg/L | 1 mg/L (≈ 1.42 µM) | 4 mg/L (≈ 5.67 µM) | 1 mg/L (≈ 1.42 µM) | 4 mg/L (≈ 5.67 µM) | 1 mg/L (≈ 1.42 µM) | > 16 mg/L | 4 mg/L (≈ 5.67 µM) | > 16 mg/L | 2 mg/L (≈ 2.83 µM) | 2 mg/L (≈ 2.83 µM) | > 16 mg/L | > 16 mg/L | 1 mg/L (≈ 1.42 µM) | > 16 mg/L | 4 mg/L (≈ 5.67 µM) | > 16 mg/L | CCC(C)n1ncn(-c2ccc(N3CCN(c4ccc(OCC5COC(Cn6cncn6)(c6ccc(Cl)cc6Cl)O5)cc4)CC3)cc2)c1=O (stereo unspecified) [ITRACONAZOLE] | MIC50 (Syncephalastrum [11]): 1 mg/L (≈ 1.42 µM); MIC90 (Syncephalastrum [11]): 1 mg/L (≈ 1.42 µM); MIC50 (Syncephalastrum [12]): 1 mg/L (≈ 1.42 µM); MIC90 (Syncephalastrum [12]): 8 mg/L (≈ 11.3 µM)

Row | Compound | MIC50 (Absidia [1]) | MIC90 (Absidia [1]) | MIC50 (Absidia [2]) | MIC90 (Absidia [2]) | MIC50 (Cunninghamella [3]) | MIC90 (Cunninghamella [3]) | MIC50 (Cunninghamella [4]) | MIC90 (Cunninghamella [4]) | MIC50 (Mucor [5]) | MIC90 (Mucor [5]) | MIC50 (Mucor [6]) | MIC90 (Mucor [6]) | MIC50 (Rhizomucor [7]) | MIC90 (Rhizomucor [7]) | MIC50 (Rhizomucor [8]) | MIC90 (Rhizomucor [8]) | MIC50 (Rhizopus [9]) | MIC90 (Rhizopus [9]) | MIC50 (Rhizopus [10]) | MIC90 (Rhizopus [10]) | further results
4 | CC[C@@H]([C@H](C)O)n1ncn(-c2ccc(N3CCN(c4ccc(OC[C@@H]5CO[C@@](Cn6cncn6)(c6ccc(F)cc6F)C5)cc4)CC3)cc2)c1=O [POSACONAZOLE] | 0.5 mg/L (≈ 0.713 µM) | 1 mg/L (≈ 1.43 µM) | 0.5 mg/L (≈ 0.713 µM) | > 16 mg/L | 0.5 mg/L (≈ 0.713 µM) | 0.5 mg/L (≈ 0.713 µM) | 0.5 mg/L (≈ 0.713 µM) | 0.5 mg/L (≈ 0.713 µM) | 0.5 mg/L (≈ 0.713 µM) | 2 mg/L (≈ 2.85 µM) | 0.5 mg/L (≈ 0.713 µM) | 2 mg/L (≈ 2.85 µM) | 0.5 mg/L (≈ 0.713 µM) | 0.5 mg/L (≈ 0.713 µM) | 2 mg/L (≈ 2.85 µM) | 2 mg/L (≈ 2.85 µM) | 0.5 mg/L (≈ 0.713 µM) | 0.5 mg/L (≈ 0.713 µM) | 0.5 mg/L (≈ 0.713 µM) | 1 mg/L (≈ 1.43 µM) | MIC50 (Syncephalastrum [11]): 0.25 mg/L (≈ 0.357 µM); MIC90 (Syncephalastrum [11]): 0.5 mg/L (≈ 0.713 µM); MIC50 (Syncephalastrum [12]): 0.5 mg/L (≈ 0.713 µM); MIC90 (Syncephalastrum [12]): 0.5 mg/L (≈ 0.713 µM)
5 | C[C@@H](c1ncncc1F)[C@](O)(Cn1cncn1)c1ccc(F)cc1F [VORICONAZOLE] | > 16 mg/L | > 16 mg/L | > 16 mg/L | > 16 mg/L | > 16 mg/L | > 16 mg/L | > 16 mg/L | > 16 mg/L | > 16 mg/L | > 16 mg/L | > 16 mg/L | > 16 mg/L | 16 mg/L (≈ 45.8 µM) | 16 mg/L (≈ 45.8 µM) | > 16 mg/L | > 16 mg/L | 16 mg/L (≈ 45.8 µM) | 16 mg/L (≈ 45.8 µM) | 16 mg/L (≈ 45.8 µM) | > 16 mg/L | MIC50 (Syncephalastrum [11]): 4 mg/L (≈ 11.5 µM); MIC90 (Syncephalastrum [11]): > 16 mg/L; MIC50 (Syncephalastrum [12]): > 16 mg/L; MIC90 (Syncephalastrum [12]): > 16 mg/L
